Legend:
plectin-1 = plectin-1 (Mus musculus, UniProt Q9QXS1); test: Competition experiment with anti-plectin-1 antibody; format: binding; conditions: coincubation of anti-plectin-1 antibody and FITC-labeled phage with mouse PDAC cells, 1 h at 37 °C, versus vehicle
[1] = tested on: mouse PanINs and PDAC lesions, frozen sections; test: Binding of FITC-labeled phage to frozen mouse pancreas sections; conditions: 1 μM FITC-labeled phage, 1 h at 37 °C, fluorescence microscopy, n = 3
How it was run: (§1)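 Frozen tissues (n = 3) were embedded in OCT, cut at 5 μm and arrayed on slides. Sections were incubated for 1 h at 37 °C with 1 μM FITC-labeled test phage or FITC-labeled control phage (no insert). They were then washed three times with PBS, fixed in 2% paraformaldehyde and imaged by fluorescence microscopy (40× objective).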

[2] = tested on: normal human ductal cells; format: cell-based; conditions: FITC-labeled phage 1 μM, 1 h at 37 °C, FACS
How it was run: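 Normal human ductal cells were incubated with 1 μM (FITC) FITC-labeled test phage or an unrelated control phage clone (SNLHPSD) for 1 h at 37 °C. Cells were washed three times with DPBS, trypsinized and centrifuged, then read by flow cytometry at 10,000 cells/sample. Mean fluorescence served as relative uptake.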

human PDAC = test: Binding of FITC-labeled phage to frozen human PDAC sections; conditions: 1 μM FITC-labeled phage, 1 h at 37 °C, fluorescence microscopy
How it was run: as §1

mouse PDAC cells = format: cell-based; conditions: flow cytometry
How it was run: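 Early-passage PDAC cells came from Kras/p53L/L mouse tumors; normal primary ductal cells came from wild-type mice. Phage (~1 × 10^12 PFU) were labeled with 0.25 mg/ml FITC for 1 h and PEG-purified. Cells were incubated with 1 μM (FITC) phage for 1 h at 37 °C, washed three times with DPBS and trypsinized. Mean fluorescence was read by flow cytometry at 10,000 cells/sample.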

Chain of plectin-1 (Q9QXS1 whole entry): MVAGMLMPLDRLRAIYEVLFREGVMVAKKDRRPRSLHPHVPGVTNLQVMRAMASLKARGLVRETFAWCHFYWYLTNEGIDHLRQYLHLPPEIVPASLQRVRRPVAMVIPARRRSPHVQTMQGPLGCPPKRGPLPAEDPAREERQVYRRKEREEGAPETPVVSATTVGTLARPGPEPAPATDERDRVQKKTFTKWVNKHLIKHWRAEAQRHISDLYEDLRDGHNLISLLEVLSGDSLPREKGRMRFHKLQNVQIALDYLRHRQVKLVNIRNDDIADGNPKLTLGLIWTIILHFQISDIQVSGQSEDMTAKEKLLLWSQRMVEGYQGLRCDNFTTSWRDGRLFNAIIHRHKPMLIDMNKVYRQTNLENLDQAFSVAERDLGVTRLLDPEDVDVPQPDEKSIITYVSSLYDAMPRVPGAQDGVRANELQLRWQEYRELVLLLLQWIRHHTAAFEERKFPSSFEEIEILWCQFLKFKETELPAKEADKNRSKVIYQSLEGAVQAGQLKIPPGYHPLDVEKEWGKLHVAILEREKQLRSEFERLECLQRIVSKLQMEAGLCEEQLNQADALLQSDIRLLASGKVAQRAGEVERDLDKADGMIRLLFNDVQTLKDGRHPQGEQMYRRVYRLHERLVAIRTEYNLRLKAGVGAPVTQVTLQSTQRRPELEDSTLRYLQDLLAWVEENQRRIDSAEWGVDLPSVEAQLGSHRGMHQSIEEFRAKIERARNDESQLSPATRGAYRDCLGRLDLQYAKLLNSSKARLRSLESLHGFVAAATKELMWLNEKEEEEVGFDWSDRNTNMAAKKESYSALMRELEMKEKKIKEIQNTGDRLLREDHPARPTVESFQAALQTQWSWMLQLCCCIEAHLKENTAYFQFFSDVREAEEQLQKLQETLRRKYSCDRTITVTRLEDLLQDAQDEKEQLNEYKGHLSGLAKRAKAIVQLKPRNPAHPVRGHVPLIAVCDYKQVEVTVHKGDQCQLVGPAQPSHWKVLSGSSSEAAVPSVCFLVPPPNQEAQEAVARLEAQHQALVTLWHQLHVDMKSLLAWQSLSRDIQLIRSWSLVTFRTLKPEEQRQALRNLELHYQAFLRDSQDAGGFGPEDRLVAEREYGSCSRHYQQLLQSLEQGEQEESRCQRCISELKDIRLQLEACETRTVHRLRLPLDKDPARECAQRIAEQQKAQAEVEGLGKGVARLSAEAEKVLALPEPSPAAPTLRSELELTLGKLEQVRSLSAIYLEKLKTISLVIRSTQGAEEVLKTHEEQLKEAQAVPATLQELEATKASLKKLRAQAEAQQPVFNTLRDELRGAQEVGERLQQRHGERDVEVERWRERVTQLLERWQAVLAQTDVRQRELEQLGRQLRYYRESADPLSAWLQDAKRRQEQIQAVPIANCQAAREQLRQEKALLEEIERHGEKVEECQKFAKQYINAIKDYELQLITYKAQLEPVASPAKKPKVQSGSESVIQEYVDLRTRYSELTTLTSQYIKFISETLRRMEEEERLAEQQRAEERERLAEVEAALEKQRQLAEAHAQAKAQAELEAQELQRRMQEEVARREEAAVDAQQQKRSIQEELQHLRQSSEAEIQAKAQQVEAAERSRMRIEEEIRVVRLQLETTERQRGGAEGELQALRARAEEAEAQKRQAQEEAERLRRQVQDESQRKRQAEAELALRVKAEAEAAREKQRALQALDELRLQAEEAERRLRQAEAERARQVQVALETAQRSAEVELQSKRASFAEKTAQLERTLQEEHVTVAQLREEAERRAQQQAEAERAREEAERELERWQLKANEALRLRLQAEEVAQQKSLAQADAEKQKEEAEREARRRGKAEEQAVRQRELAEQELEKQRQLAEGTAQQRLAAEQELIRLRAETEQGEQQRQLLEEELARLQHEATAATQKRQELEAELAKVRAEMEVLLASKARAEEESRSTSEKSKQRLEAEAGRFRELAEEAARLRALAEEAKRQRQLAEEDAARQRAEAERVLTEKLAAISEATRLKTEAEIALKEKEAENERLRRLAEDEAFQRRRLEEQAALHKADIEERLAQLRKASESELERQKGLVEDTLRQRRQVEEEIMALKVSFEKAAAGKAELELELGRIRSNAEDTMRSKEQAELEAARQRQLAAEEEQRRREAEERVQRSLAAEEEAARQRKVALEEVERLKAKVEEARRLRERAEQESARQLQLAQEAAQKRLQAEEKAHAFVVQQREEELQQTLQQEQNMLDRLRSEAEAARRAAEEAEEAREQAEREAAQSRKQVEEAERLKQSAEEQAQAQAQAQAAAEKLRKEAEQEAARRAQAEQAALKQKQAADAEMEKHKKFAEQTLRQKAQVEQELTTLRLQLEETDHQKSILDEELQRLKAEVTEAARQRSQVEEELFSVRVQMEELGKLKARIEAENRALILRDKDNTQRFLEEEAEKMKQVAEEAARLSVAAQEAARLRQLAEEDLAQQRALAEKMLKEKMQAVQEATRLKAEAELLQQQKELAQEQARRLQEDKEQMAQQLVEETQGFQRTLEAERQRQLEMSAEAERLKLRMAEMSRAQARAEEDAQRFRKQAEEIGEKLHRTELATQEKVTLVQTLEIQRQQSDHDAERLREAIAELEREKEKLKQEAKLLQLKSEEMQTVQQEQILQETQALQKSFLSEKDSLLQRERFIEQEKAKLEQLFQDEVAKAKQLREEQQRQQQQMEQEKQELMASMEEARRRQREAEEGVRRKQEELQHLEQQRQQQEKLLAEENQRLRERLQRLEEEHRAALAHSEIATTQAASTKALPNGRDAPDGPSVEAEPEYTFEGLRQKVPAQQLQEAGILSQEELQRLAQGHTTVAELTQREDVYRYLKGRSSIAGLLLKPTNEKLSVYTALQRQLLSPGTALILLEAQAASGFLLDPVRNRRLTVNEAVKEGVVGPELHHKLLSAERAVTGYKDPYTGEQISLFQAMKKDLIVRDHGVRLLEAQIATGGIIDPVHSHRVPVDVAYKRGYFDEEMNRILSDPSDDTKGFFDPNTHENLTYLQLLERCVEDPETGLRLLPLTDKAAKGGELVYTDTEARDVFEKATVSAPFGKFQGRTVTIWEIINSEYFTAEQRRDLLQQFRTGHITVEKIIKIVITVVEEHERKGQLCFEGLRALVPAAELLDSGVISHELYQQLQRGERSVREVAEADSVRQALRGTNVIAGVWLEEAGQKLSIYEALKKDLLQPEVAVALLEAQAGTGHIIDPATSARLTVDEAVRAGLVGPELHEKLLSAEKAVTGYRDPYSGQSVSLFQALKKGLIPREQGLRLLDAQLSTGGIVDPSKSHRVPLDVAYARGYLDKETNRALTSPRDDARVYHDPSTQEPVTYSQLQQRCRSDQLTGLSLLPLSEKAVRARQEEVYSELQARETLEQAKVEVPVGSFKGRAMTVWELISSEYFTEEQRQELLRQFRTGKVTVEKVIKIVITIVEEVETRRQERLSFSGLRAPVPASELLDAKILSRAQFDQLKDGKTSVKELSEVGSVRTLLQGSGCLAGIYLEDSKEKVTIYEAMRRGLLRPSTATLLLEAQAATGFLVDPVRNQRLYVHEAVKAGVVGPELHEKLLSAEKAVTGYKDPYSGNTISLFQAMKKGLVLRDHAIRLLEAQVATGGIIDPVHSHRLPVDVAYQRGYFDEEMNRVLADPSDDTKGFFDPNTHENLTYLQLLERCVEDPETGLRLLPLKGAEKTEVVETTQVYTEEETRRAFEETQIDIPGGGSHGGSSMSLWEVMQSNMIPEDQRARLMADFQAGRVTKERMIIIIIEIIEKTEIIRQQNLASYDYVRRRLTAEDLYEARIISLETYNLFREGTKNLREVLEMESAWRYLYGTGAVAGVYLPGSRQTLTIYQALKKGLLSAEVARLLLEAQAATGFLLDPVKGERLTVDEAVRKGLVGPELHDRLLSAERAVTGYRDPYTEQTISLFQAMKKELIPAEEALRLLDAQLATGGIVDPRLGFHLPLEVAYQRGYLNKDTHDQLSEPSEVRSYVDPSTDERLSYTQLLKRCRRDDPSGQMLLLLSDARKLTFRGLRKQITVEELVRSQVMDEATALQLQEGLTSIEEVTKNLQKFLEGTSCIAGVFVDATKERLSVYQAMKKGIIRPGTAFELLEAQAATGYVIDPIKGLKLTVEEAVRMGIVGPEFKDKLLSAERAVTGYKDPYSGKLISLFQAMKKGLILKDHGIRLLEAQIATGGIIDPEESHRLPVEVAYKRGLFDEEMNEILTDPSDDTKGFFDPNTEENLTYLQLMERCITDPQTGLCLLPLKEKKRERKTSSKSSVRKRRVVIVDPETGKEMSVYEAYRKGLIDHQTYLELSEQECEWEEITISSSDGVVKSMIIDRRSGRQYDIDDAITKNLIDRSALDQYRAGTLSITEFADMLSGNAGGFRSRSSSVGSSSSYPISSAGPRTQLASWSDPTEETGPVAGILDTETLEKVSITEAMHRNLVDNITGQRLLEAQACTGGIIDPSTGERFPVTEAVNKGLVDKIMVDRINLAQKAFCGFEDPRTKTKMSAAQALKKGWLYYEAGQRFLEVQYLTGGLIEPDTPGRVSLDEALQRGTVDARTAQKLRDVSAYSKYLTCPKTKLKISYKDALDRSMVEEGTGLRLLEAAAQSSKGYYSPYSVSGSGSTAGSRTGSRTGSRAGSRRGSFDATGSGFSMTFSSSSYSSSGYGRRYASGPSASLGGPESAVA

| Substance | abrogation of binding (plectin-1) [%] | binding to PanINs and PDAC lesions on frozen sections [1] | specificity (ratio of clone 27/unrelated clone mean fluorescence) [2] | detection of human PDAC on frozen sections (human PDAC) | specificity for mouse PDAC cells over normal ductal cells (mouse PDAC cells; FITC-labeled phage, 1 μM (FITC), 1 h at 37 °C, mean fluorescence) [fold] | rank of affinity among fluorescein-labeled phage clones (mouse PDAC cells; mouse PDAC and normal ductal cells, unpublished data) |
| --- | --- | --- | --- | --- | --- | --- |
| KTLLPTP [clone 27] | 96.9 | prominent binding | 0.85 | able to specifically detect human PDAC | 112 |  |
| TMAPSIK [clone 15] |  |  |  |  |  | second in affinity |

From PMC2292750 (PLoS Medicine, 2008)
